ARNT-TACC3 inh – disruptors of ARNT/TACC3 protein interaction, primary screen, biochemical, AlphaScreen, single concentration; Transforming acidic coiled-coil-containing protein 3 (Homo sapiens), Q9Y6A5; AlphaScreen His-ARNT PAS-B/GST-TACC3 binding, luminescence; TACC3 fragment carries E629A point mutation; inhibition, % at 9.99 µM; 390,000 compounds, 0.66% hits; AID 623870, 2012;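 active = mean inhibition of replicates at least 50% and at least half of replicates each reaching 50%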
AI-2 QS mod – Vibrio harveyi AI-2 quorum sensing modulators, primary screen, JMH597 strain, luminescence/OD600 ratio; activity change, % at 7.5 µM; 300,000 compounds, 0.4% hits; Vibrio harveyi JMH597 AI-2 luminescence/OD600 ratio, 9 h; hits give low values; strain lacks LuxN and CqsS sensors; 0 = neutral-control median; in the data active = activity change below about -75%, passing the limit was not always enough;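 note: luminescence divided by OD600 gain over 9 h not by final OD600 alone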
Rce1 inh – yeast Rce1p protease inhibitors, primary screen, biochemical, fluorescence, cell-free homogeneous | CAAX prenyl protease 2 (Saccharomyces cerevisiae (strain ATCC 204508 / S288c)), Q03530 | yeast membranes, quenched prenylated peptide cleavage fluorescence | calls only | 290,000 compounds, 0.27% hits | AID 2563, 2010;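 active = fall in fluorescence gain of 50% or more versus controls, with final raw signal at or below 3038400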
Target sequence (Q03530 whole entry, looked up): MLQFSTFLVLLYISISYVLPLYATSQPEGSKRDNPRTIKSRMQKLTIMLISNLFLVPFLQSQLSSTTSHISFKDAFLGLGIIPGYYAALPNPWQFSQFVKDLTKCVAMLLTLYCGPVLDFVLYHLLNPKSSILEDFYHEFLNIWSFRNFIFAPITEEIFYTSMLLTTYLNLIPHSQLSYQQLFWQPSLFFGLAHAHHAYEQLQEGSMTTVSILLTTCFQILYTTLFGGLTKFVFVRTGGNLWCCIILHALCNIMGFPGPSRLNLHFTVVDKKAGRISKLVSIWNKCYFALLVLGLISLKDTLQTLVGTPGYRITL
CAL PDZ FP-1 – untagged CAL PDZ binding inhibitors, primary screen, biochemical, fluorescence polarization, HTS | Golgi-associated PDZ and coiled-coil motif-containing protein (Homo sapiens), Q9HD26 | inhibition, % at 24.9 µM | 300,000 compounds, 0.92% hits | AID 602252, 2012 | purified CAL PDZ, TMR-peptide fluorescence polarization, 1 h;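 active = mean inhibition of at least 30% with at least half of replicates also reaching 30%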
CAL PDZ FP-2 – CAL PDZ peptide-binding inhibitors, primary screen, biochemical, fluorescence polarization, Cer-tagged CAL PDZ, HTS; Golgi-associated PDZ and coiled-coil motif-containing protein (Homo sapiens), Q9HD26; purified CAL PDZ, TMR-peptide fluorescence polarization, 1 h; inhibition, % at 20 µM; 330,000 compounds, 0.02% hits;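 active = highest replicate inhibition of at least 40%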
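Material: tagged CAL PDZ domain; buffer or medium: 25 mM sodium phosphate pH 7.4, 150 mM NaCl, TCEP, IgG, Thesit; compound dosing: single point, 20 µM; schedule: 1 h incubation at room temperature before polarization reading; measured by: FP readout, S and P plane fluorescence; read-out basis: percent inhibition from loss of millipolarization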
ARNT Alpha ctr-1 – AlphaScreen signal interference compounds, dose response, artefact control for ARNT-TACC3 interaction inhibitor project, biochemical, luminescence, cherry-pick | shares compounds with ARNT-TACC3 inh | His-ARNT PASB-GST AlphaScreen artifact counter-screen | AC50, µM (top dose mostly 68 µM) | 1,200 compounds, 50% hits;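 active = every separate test run was called active for a drop in luminescence, with AC50 within twice the top valid dose, actives reach about 71 µM in these data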
ARNT Alpha ctr-2 – AlphaScreen signal interference by compounds, dose response, artefact control for ARNT/TACC3 disruptor project, biochemical, dual-tagged ARNT, dry powder; shares compounds with ARNT-TACC3 inh; 45 compounds, 70% hits; Dual-tagged His-ARNT PASB-GST AlphaScreen artifact counter-screen; AC50, µM;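 active = luminescence drop, with half-maximal potency fitted within twice the sample's top valid dose, cut at about 70 µM in these data; inactive = the rest, including signal moving the wrong way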
Of the large screens only hits and unclear results are named; the others gave an inactive call (follow-up assays come after a bar, where shown). A selection: hits, their analogues and other compounds. The true share with any hit is near 1.7%.

CCNc1nc(NCC)nc(OCCOC(=O)Nc2ccccc2)n1	none (no result: CAL PDZ FP-1)
CC1CCCC(C)N1/N=C/c1ccc([N+](=O)[O-])cc1 (centres undefined)	ARNT-TACC3 inh 51 (no result: CAL PDZ FP-2) | ARNT Alpha ctr-1 24µM
CCOC(=O)N1CCN(C(=O)CSc2ccc3nnc(-c4ccccn4)n3n2)CC1	ARNT-TACC3 inh 42 | ARNT Alpha ctr-1 inactive
N#Cc1ccc(C(=O)Nc2nnc(-c3ccccn3)o2)cc1	ARNT-TACC3 inh 54 | ARNT Alpha ctr-1 inactive
O=C(NCc1ccccc1Cl)C1CCC(=O)N(CCCN2CCCC2=O)C1 (centres undefined)	none
CN(CCOc1ccc(-c2ccn(S(=O)(=O)c3cccc4ccccc34)n2)cc1)c1ccccn1	none
CC(C)[C@@H](N)C(=O)N/N=C/c1ccc2nccnc2c1	none
O=C(c1cc(-c2ccccc2)on1)N1CCC(N2CCOCC2)CC1	none (no result: ARNT-TACC3 inh, AI-2 QS mod, Rce1 inh, CAL PDZ FP-1, CAL PDZ FP-2) | ARNT Alpha ctr-1 inactive
O=C(CSc1ccc2nnc(-c3ccccn3)n2n1)NCC1CCCO1 (centres undefined)	ARNT-TACC3 inh 56 (no result: CAL PDZ FP-1) | ARNT Alpha ctr-1 inactive
C/C(=N\Nc1cc(C)nc(-c2ccccc2O)n1)c1ccccc1	none
CCOC(=O)N1CCN(S(=O)(=O)c2ccc(C(=O)Nc3nnc(C4CC4)o3)cc2)CC1	ARNT-TACC3 inh 61 | ARNT Alpha ctr-1 inactive
COc1ccc(NC(=O)N[C@H]2CC[C@@H](CCn3cc(-c4ccccn4)nn3)O[C@H]2CO)cc1	ARNT-TACC3 inh 65 (no result: AI-2 QS mod, Rce1 inh, CAL PDZ FP-1, CAL PDZ FP-2) | ARNT Alpha ctr-1 40µM
O=C(NCCCn1ccnc1)C(=O)NCC1OCCN1S(=O)(=O)c1ccccc1 (centres undefined)	ARNT-TACC3 inh 57 | ARNT Alpha ctr-1 62µM
CCNC(=O)C[C@@H]1CC[C@H](NC(=O)C2CC2)[C@@H](CO)O1	none (no result: AI-2 QS mod, Rce1 inh, CAL PDZ FP-1, CAL PDZ FP-2)
O=C(Nc1ccc2c(c1)OCO2)c1ccc2c(c1)OCO2	ARNT-TACC3 inh 52 | ARNT Alpha ctr-1 inactive
CC(CN1CCCC1)OC(=O)c1cccc(F)c1 (centres undefined)	none
COc1ccc(NC(=O)N[C@H]2CC[C@@H](CCn3cc(-c4ccccn4)nn3)O[C@@H]2CO)cc1	ARNT-TACC3 inh 95 (no result: AI-2 QS mod, Rce1 inh, CAL PDZ FP-1, CAL PDZ FP-2) | ARNT Alpha ctr-1 39µM
CC1CCN(S(=O)(=O)c2ccc(C(=O)Nc3nnc(-c4ccccn4)o3)cc2)CC1	none | ARNT Alpha ctr-2 inactive
O=C(Nc1nnc(-c2ccncc2)o1)c1ccccc1	ARNT-TACC3 inh 52 | ARNT Alpha ctr-1 inactive
O=C(CSc1nnc(-c2ccccn2)o1)Nc1ccccc1F	ARNT-TACC3 inh 59 | ARNT Alpha ctr-1 inactive
C=CCNC(=O)C(=O)NCC1CCCN1CC (centres undefined)	none
Cn1c(=S)oc2ccccc21	none
COc1cccc(NC(=S)NNC(=O)C(C)n2nc(C)c([N+](=O)[O-])c2C)c1 (centres undefined)	none
C[C@H]1CCCCO[C@H](CN(C)Cc2ccc(C(F)(F)F)cc2)[C@@H](C)CN([C@@H](C)CO)C(=O)c2cc(NS(=O)(=O)c3ccc(F)cc3)ccc2O1	none (no result: AI-2 QS mod, Rce1 inh, CAL PDZ FP-1, CAL PDZ FP-2)
O=C(NCCCn1ccnc1)C(=O)NCC1OCCN1S(=O)(=O)c1ccc(Cl)cc1 (centres undefined)	ARNT-TACC3 inh 58 (no result: CAL PDZ FP-1) | ARNT Alpha ctr-1 70µM
Cc1nnc(SCC2=C(C(=O)O)N3C(=O)C(NC(=O)Cn4nc(C(F)F)cc4C)C3SC2)s1 (centres undefined)	none
COc1ccc(OC)c(S(=O)(=O)N(C)CC(=O)Nc2ccccc2OC)c1	none
COCC(=O)N(C)C[C@@H]1Oc2ncc(C#C[C@H](C)O)cc2C(=O)N([C@H](C)CO)C[C@@H]1C	none (no result: AI-2 QS mod, Rce1 inh, CAL PDZ FP-1, CAL PDZ FP-2)
O=C(CSc1ccc2nnc(-c3ccccn3)n2n1)Nc1ccccc1F	ARNT-TACC3 inh 53 | ARNT Alpha ctr-1 inactive
O=C(NCCCn1ccnc1)C(=O)NCC1OCCCN1S(=O)(=O)c1ccccc1 (centres undefined)	ARNT-TACC3 inh 40 | ARNT Alpha ctr-1 inactive
CC(=O)Nc1ccc(NC(=O)Cn2cc3c(n2)CCCC3)cc1	none
CC1CCN(S(=O)(=O)c2ccc(C(=O)Nc3nnc(-c4ccno4)o3)cc2)CC1	none (no result: ARNT-TACC3 inh, AI-2 QS mod, Rce1 inh, CAL PDZ FP-1, CAL PDZ FP-2) | ARNT Alpha ctr-2 inactive
O=c1[nH]cccc1-c1nc2cc(Cl)ccc2n1Cc1ccccc1	none
O=C(O)c1ccc(NCc2cccnc2)cc1	none
COc1ccc(CNCCSc2nnnn2C)cc1OC	none

Screening data deposited in PubChem by Broad Institute.
